Source: ChEMBL document CHEMBL1137383, “New efficient substrates for semicarbazide-sensitive amine oxidase/VAP-1 enzyme: analysis by SARs and computational docking” (J Med Chem, 2006)
Active and inactive are the calls of the source. The calls are words filed in the database; no cut-off is given here.

Tests used:
[1] = biological target: T1, Amine oxidase [copper-containing] 3 (Homo sapiens) (UniProt Q16853); assay: Activity of human SSAO measured as hydrogen peroxide production at 1 mM relative to benzylamine oxidation; format: functional
T1 sequence (whole entry): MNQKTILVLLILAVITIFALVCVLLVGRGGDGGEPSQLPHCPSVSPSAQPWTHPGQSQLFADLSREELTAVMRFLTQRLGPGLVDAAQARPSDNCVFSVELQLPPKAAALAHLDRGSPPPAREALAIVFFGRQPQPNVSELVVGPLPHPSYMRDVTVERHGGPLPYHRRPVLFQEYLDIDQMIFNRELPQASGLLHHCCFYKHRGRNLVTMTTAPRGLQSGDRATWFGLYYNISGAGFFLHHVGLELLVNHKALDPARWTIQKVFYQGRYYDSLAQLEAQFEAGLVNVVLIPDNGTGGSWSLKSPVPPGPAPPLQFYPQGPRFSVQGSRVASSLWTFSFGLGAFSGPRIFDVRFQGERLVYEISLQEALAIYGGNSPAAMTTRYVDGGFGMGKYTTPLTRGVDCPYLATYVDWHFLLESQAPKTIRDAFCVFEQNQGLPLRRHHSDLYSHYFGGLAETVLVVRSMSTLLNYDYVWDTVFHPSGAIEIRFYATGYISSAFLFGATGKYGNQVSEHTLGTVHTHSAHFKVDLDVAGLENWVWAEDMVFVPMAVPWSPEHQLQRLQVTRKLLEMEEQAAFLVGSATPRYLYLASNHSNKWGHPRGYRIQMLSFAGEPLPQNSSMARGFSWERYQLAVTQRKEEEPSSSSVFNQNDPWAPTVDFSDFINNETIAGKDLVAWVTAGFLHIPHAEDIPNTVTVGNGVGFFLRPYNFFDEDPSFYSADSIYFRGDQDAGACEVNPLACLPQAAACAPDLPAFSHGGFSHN
How it was run: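 Human recombinant VAP-1 (0.1 µg protein/assay) in 0.2 mol/L phosphate buffer pH 7.4, 50 min at 37 °C; amine at 1 mM added with HRP/Amplex Red mix. H2O2 fluorescence (ex 545/em 590) read every 5 min, quantified against H2O2 standard curve; semicarbazide-preincubated (250 µM, 20 min) background subtracted. Mean percentage relative to benzylamine-derived H2O2.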

[2] = biological target: T2, Amine oxidase [copper-containing] 3 (Mus musculus) (UniProt O70423); assay: Activity of mouse SSAO measured as hydrogen peroxide production at 100 uM relative to benzylamine oxidation; format: functional
T2 sequence (whole entry): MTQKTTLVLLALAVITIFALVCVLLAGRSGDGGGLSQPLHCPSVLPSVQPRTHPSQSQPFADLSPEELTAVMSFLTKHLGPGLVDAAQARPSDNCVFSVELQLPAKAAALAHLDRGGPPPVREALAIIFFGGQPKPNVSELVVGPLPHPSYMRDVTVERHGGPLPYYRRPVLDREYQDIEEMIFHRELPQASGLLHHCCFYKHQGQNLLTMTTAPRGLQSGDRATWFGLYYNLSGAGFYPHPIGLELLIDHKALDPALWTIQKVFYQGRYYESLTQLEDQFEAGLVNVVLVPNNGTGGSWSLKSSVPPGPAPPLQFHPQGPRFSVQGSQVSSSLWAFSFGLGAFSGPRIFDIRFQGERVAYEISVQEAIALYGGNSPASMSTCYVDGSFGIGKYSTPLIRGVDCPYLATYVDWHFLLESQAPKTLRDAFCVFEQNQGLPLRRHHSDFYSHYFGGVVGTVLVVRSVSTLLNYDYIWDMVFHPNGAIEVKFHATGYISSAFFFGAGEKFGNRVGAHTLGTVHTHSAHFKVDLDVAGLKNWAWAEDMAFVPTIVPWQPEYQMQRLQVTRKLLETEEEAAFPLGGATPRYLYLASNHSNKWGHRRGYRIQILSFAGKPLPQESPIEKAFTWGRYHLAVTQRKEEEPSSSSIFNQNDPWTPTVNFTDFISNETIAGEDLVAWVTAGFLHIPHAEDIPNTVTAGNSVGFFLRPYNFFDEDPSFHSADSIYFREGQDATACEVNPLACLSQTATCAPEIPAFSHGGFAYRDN
How it was run: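 Mouse adipose tissue membranes (Swiss mice, 1 µg protein/assay) in 0.2 mol/L phosphate buffer pH 7.4, 50 min at 37 °C; amine at 100 µM added with HRP/Amplex Red. H2O2 fluorescence (ex 545/em 590) vs H2O2 standard curve, minus 250 µM semicarbazide (20 min preincubation) background. Mean percentage relative to benzylamine-derived H2O2.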

Adipocyte [3] = assay: Stimulation of glucose transport in mouse adipocytes at 0.1 mM in presence of sodium orthovanadate; format: functional, cell-based
How it was run: (§1)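 Adipocytes from internal fat pads of male Swiss mice (30-35 g), collagenase-isolated, incubated 45 min at 37 °C with amine ± 1 mM sodium orthovanadate (± 1 mM semicarbazide); then 2-deoxy-D-[3H]glucose (0.1 mM final) uptake over 10 min. Two experiments in triplicate, mean ± SEM.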

Adipocyte [4] = assay: Stimulation of glucose transport in mouse adipocytes at 1 mM in presence of sodium orthovanadate; format: functional, cell-based; how it was run: as §1

| Compound | Activity [1] [%] | Activity [2] [%] | Activity (Adipocyte [3]) | Activity (Adipocyte [4]) |
| --- | --- | --- | --- | --- |
| COc1cc(F)cc(CN)c1 | 2.53 | 4.86 | – | – |
| NCc1cccc(CNC(=O)c2ccc(O)cc2)c1 | 5 | 26 | – | – |
| COc1cccc2[nH]cc(CCN)c12 | 0 | 5.54 | – | – |
| NCc1ccc(OC(F)(F)F)cc1OC(F)(F)F | 0 | 0 | – | – |
| NCc1ccc(C(=O)O)cc1 | 0 | 4.06 | – | – |
| NCc1ccccc1 | 100 | 100 | Active | Active |
| CC(C)(C)c1ccc(CN)cc1 | 0 | 1 | – | – |
| NCc1cccc(CNC(=O)c2ccc(O)cc2O)c1 | 0 | 0 | – | – |
| NCCc1ccc(F)cc1 | 35 | 18 | – | – |
| NCCOc1ccccc1 | 17.9 | 14.6 | – | – |
| Cc1ccc(CN)cc1 | 0 | 0 | – | – |
| Cc1ccc(CN)cc1F | 88 | 133 | – | – |
| NCc1cccc(CNC(=O)CI)c1 | 38 | 61 | – | – |
| NCc1ccc(CN)cc1 | 0 | 0 | – | – |
| NCCCCc1ccccc1 | 166 | 71 | Active | Active |
| NCc1cccc(CN)c1 | 0 | 0 | – | – |
| NCc1ccc(-c2ccccc2)cc1 | 0 | 3.77 | – | – |
| CC(=O)NCc1cccc(CN)c1 | 3 | 16 | – | – |
| CC(C)c1ccc(CN)cc1 | 0 | 0 | – | – |
| NCc1ccc(C(F)(F)F)cc1 | 4 | 35 | – | – |
| NCc1cccc(CNC(=O)c2ccccc2)c1 | 17 | 58 | – | – |
| COc1ccc(CCN)cc1OC | 0 | 3.8 | – | – |
| NCCc1ccccc1 | 21 | 19 | – | – |

| Compound | Activity [1] [%] | Activity [2] [%] | Activity (Adipocyte [3]) | Activity (Adipocyte [4]) |
| --- | --- | --- | --- | --- |
| CC(N)c1cccc2ccccc12 (centres undefined) | 11 | 0 | – | – |
| COc1ccc(CN)cc1 | 0 | 4.56 | – | – |
| CC(=O)N[C@H](C(=O)NCc1cccc(CN)c1)c1ccccc1 | 2 | 13 | – | – |
| NCCc1ccc(O)c(O)c1 | 0 | 0 | – | – |
| NCc1ccc(F)cc1 | 134 | 127 | – | – |
| CCCCc1ccc(CN)cc1 | 5 | 24 | – | – |
| COc1ccc(CN)c2ccccc12 | 0.7 | 0 | – | – |
| NCc1cccc([N+](=O)[O-])c1O | 0.11 | 5.47 | – | – |
| CCc1ccc(CN)cc1 | 14 | 26 | – | – |
| NCc1ccc(C(=O)NCc2cccc(CN)c2)cc1 | 17 | 12 | – | – |
| NCCCc1ccccc1 | 44 | 40 | – | – |
| NCc1ccc(OC(F)(F)F)cc1 | 0 | 66.2 | – | – |
| NCc1ccc(OCc2ccccc2)cc1 | 0 | 0 | – | – |
| NCc1ccccc1F | 1.3 | 44 | – | – |
| C=CCOC(=O)NCc1cccc(CN)c1 | 21 | 49 | – | – |
| CCC(=O)NCc1cccc(CN)c1 | 4 | 27 | – | – |
| COc1ccc(O)c(CN)c1 | 0 | 0 | – | – |
| Cc1ccc(S(=O)(=O)NCc2cccc(CN)c2)cc1 | 12 | 14 | – | – |
| NCc1c(O)ccc2ccccc12 | 0 | 0 | – | – |
| NCc1ccc(O)c(Br)c1 | 0 | 0 | – | – |
| COc1cc(CN)cc(OC)c1 | 0 | 0.75 | – | – |
| NCc1cccc(CNC(=O)c2ccc(Br)cc2)c1 | 16 | 46 | – | – |
